High-throughput results: PubChem BioAssay, several laboratories
CHOP inh: CHOP inhibition in unfolded protein response. inhibition, % at 10 µM. CHO-K1 CHOP-promoter luciferase, tunicamycin-induced, 15-18 h. 220,000 tested, 3.8% active;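 active = compounds that reduced the stress-induced luciferase reporter signal by more than about 70% of percent inhibition, limit read from the data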;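 note: 0% = tunicamycin plus vehicle and 100% = wells without tunicamycin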
UPR XBP1 act: activators of adaptive arm of unfolded protein response (XBP1). CHO-XBP1 luciferase reporter, IRE1-XBP1 UPR activation, luminescence; percent of tunicamycin response, DMSO as zero. activation, % at 20 µM. 330,000 tested, 0.33% active. AID 463104;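 active = versus positive control, 20 µM dose yields 30% or more activation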;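 note: 100% = tunicamycin at 10 µg/mL and 0% = DMSO only wells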
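assay system = CHO-XBP1 luciferase reporter cells | amount = 1000 cells/well | buffer or medium = F12 plus 10% FBS | compound dosing = single point, 20 µM final compound, 1% DMSO | incubation = 16-18 h cell attachment at 37 °C, then 6 h compound exposure | detection = Steady-Glo luminescence read | controls = tunicamycin 10 µg/mL and vehicle-only wells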
Jurkat NFkB inh: inhibitors of the PMA/ionomycin-induced NF-kB reporter in Jurkat cells; PMA/ionomycin-induced NF-kB luciferase reporter, luminescence; inhibition, % at 4 µM; 330,000 tested, 0.53% active; in the data active = inhibition above about 50%
697 NFkB inh: lowers PMA/ionomycin-induced NF-kB signal in 697 B cells. inhibition, % at 4 µM. 697 B-cell NF-kB luciferase reporter, 16 h. 330,000 tested, 0.33% active. AID 435022; in the data active = inhibition above about 35%
UPR CHOP act: activators of apoptotic arm of unfolded protein response (CHOP); activation, % at 10 µM; 330,000 tested, 0.34% active; CHO-CHOP luciferase reporter, UPR activation, luminescence; percent of tunicamycin response over DMSO baseline; AID 449763;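 active = at 10 µM dose, activation of 40% or more, normalized to positive control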;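 note: 100% = tunicamycin at 10 µg/mL and 0% = DMSO alone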
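measured by = luciferase luminescence | assay system = CHO-CHOP cells, stable luciferase reporter of PERK-eIF2a-CHOP signalling | amount = 500 reporter cells seeded per well | timing = 6 h compound exposure at 37 °C after overnight seeding | controls = positive tunicamycin 10 µg/mL, negative DMSO alone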
CHOP confirm: confirmation of CHOP induction inhibitors; inhibition, % at 10 µM; AID 504437; 2,100 tested, 45% active; CHO-CHOP promoter luciferase reporter, tunicamycin-induced, luminescence; shares compounds with CHOP inh;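 active = mean of three repeat readings of reporter signal inhibition above a set limit, cut at about 70% in these data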;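 note: 0% = tunicamycin plus vehicle and 100% = wells lacking tunicamycin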
Starred values were filed as active, the others as inactive; · = not tested or not shown. Shown is part of a subset that was picked to be rich in hits.

SMILES | CHOP inh | UPR XBP1 act | Jurkat NFkB inh | 697 NFkB inh | UPR CHOP act | CHOP confirm
Cc1csc(NC(=O)Cc2coc3cc(C)c(C(C)C)cc23)n1 | 99* | -3 | 7 | -49 | -1 | 42
CCOC(=O)CSC1=C(C#N)C(c2ccc(Cl)cc2)CC(=O)N1 (centres undefined) | 6 | -3 | -1 | -4 | -1 | ·
COC(=O)c1cc2c(ccn2-c2ccc(F)cc2)n1CC(C)C | 23 | 5 | -8 | -6 | 0 | ·
O=C(CSc1ncn[nH]1)Nc1ccc(S(=O)(=O)N2CCCC2)cc1 | 38 | -2 | 2 | 8 | -1 | ·
Cc1ccc(N=Cc2nc(-c3ccco3)oc2O)cc1 | -16 | 2 | -49 | -68 | 2 | ·
CN(Cc1ccon1)C(=O)C1CCC(=O)N(CCc2ccc(Cl)cc2)C1 (centres undefined) | · | -2 | -3 | 12 | -1 | ·
O=c1c(Cl)c(N/N=C/c2ccc(Cl)cc2)cnn1-c1ccccc1 | 102* | 2 | -1 | -20 | 2 | 59
CCCOC(=O)c1ccc(Oc2cn[nH]c2-c2ccc(OCC)cc2O)cc1 | 107* | -2 | 8 | -12 | 2 | 124*
Cc1nc2ccc(NC(=O)c3cnc(Cl)c(Cl)c3)cc2s1 | · | 1 | -1 | 0 | 8 | ·
COc1ccccc1-c1nnc(SCC(=O)Nc2cccnc2Cl)n1C | · | 0 | 10 | 5 | 0 | ·
O=C(CNC(=O)c1ccc2c(c1)OCCO2)N/N=C/c1cccc(Br)c1 | 26 | -4 | -2 | 10 | -1 | ·
CSc1ncccc1C(=O)OCC(=O)N1CC(=O)Nc2ccccc21 | · | -3 | 5 | 16 | 0 | ·
COc1cc(-n2nnnc2SCC(=O)N2CCN(c3ccc(F)cc3)CC2)c(OC)cc1Cl | 98* | · | · | · | · | 49
O=c1c(Cl)c(Cl)cnn1-c1ccccc1 | 101* | · | · | · | · | 96*
CCN(CC)C(=O)Cn1cc(S(=O)(=O)CC(=O)N2CCOCC2)c2ccccc21 | · | 2 | -2 | -6 | -2 | ·
CCN1CCN(c2nc(S(=O)(=O)c3ccc(C)cc3)c(Cl)s2)CC1 | -5 | -3 | 4 | -6 | 1 | ·
COc1ccc(-n2c(-c3cc(-c4ccccc4)sc3N)n[nH]c2=S)cc1 | 100* | 1 | 2 | -43 | 1 | 8
CC(C)CC(=O)/C=C/n1c(=S)oc2ccccc21 | 108* | · | · | · | · | 42
CCC(=O)NC1(C(F)(F)F)C(=O)Nc2c1c(=O)[nH]c(=O)n2CC(C)C (centres undefined) | 16 | -3 | 11 | -4 | 0 | ·
Cc1cccnc1NC(=O)c1c(O)c2ccccc2n(C)c1=O | 98* | -1 | -6 | -25 | 2 | 100*
Cn1cc(C(N)=O)c2ccccc21 | 18 | -2 | -5 | 8 | -1 | ·
Cc1ccccc1CS(=O)(=O)c1nnc([C@H](Cc2ccccc2)NC(=O)OC(C)(C)C)o1 | 112* | -7 | 15 | -18 | -5 | 136*
O=C(Nc1ccc([N+](=O)[O-])cc1)Nc1ccc(OC(F)F)c(Cl)c1 | 106* | · | · | · | · | 125*
Cc1cc(NC(=O)CSc2nc3cc4c(cc3c(=O)n2CCc2ccccc2)OCO4)no1 | 99* | 4 | -2 | 18 | 4 | 101*
O=c1oc2ccccc2c(Cl)c1CN1CCCCC1 | 107* | -10 | 8 | 3 | -10 | 123*
SMILES | CHOP inh | UPR XBP1 act | Jurkat NFkB inh | 697 NFkB inh | UPR CHOP act | CHOP confirm
COc1cc2c(cc1OC)-c1cc(N3CCCc4ccccc43)nc(=O)n1CC2 | 10 | 5 | -2 | 19 | -1 | ·
O=c1[nH]c2cc3c(cc2cc1C(c1nnnn1Cc1ccccc1)N1CCCCCC1)OCCO3 (centres undefined) | 101* | 1 | -2 | 20 | 1 | 29
CC1C(=O)N(C)C(=O)c2nc[nH]c21 (centres undefined) | 1 | · | · | · | · | ·
COc1ccc(CCNS(=O)(=O)c2cccc3nsnc23)cc1OC | 15 | -3 | -9 | 9 | -2 | ·
Cn1c(=O)c([N+](=O)[O-])c(-n2ccnc2)c2ccccc21 | 103* | -2 | 3 | 1 | 15 | -90
Cc1ccc(/C=C(\NC(=O)c2ccc(C)cc2)c2nc(=S)[nH][nH]2)cc1 | 110* | -3 | 3 | 2 | -2 | 4
CC1(C)CC2=C(CO1)C(=S)NC(c1ccccc1)N2CC1CCCO1 (centres undefined) | 3 | 2 | -14 | -10 | 0 | ·
Fc1cc(F)c2nc(Nc3nc4cc5c(cc4s3)OCO5)sc2c1 | 109* | · | · | · | · | 84*
CCCCOC(=O)/C=C\C(=O)OCCCC | -16 | -2 | 22 | 28 | 3 | ·
Cc1cc(N/N=C/c2ccc(O)c(C)c2O)nc(-c2ccccc2O)n1 | 107* | · | · | · | · | 28
N#Cc1cccc(N=c2ssnc2Cl)c1 | -1 | 5 | 2 | -5 | 0 | ·
CC(=O)Nc1ccc(NC(=O)c2nc(S(=O)(=O)Cc3ccccc3)ncc2Cl)cc1 | · | -10 | 8 | -131 | -10 | ·
N#Cc1ccccc1OCCN1C(=O)c2ccccc2C1=O | -5 | 6 | 12 | -48 | 8 | ·
CC(=O)c1cn(C2OC(CO)C3OC(C)(C)OC32)c(=O)n(C)c1=O (centres undefined) | · | 1 | -28 | -27 | -1 | ·
C/C(=N\NC(=O)CC1N=C(Cc2ccccc2)NNC1=O)c1ccc(Cl)cc1Cl (centres undefined) | 99* | 3 | -12 | -9 | 0 | 28
CCn1c(SCC(=O)NNC(=O)Cc2ccccc2)nnc1-c1ccncc1 | 3 | -2 | 9 | 5 | 2 | ·
CC(=O)Nc1cccc(NC(=O)c2cc(-c3cccnc3)nc3ccc(Cl)cc23)c1 | -1 | -2 | 3 | 9 | 0 | ·
CCCC(C)NC(=O)c1ccc(OCc2ccc(Cl)cc2)c(OC)c1 (centres undefined) | 56 | · | · | · | · | ·
CCc1ccc(-c2nc(CSCC(=O)NCc3ccco3)c(C)o2)cc1 | 102* | · | · | · | · | 135*
Cc1ccc(Nc2cc(C)nc(-c3ccccc3O)n2)cc1 | 56 | 0 | -39 | -35 | 3 | ·
COC(=O)Cn1c(=NC(=O)c2nc3ccccc3s2)sc2cc(S(N)(=O)=O)ccc21 | 104* | 4 | -7 | 3 | 2 | -30
CCCCCCCOC(=O)c1nc(Cl)c(Cl)c(N)c1Cl | 99* | 1 | 7 | 10 | 1 | 55
O=C(Cc1ccc(F)cc1)Nc1nccs1 | · | -1 | 3 | -1 | 2 | ·
COc1ccc(/C=C(/C(=O)Nc2ccccc2C(=O)N2CCCC2)c2ccccc2)cc1 | 7 | -1 | 1 | -16 | 0 | ·
O=C(NCc1nc(-c2ccc(C(F)(F)F)cc2)no1)Nc1ccc(OC(F)(F)F)cc1 | 100* | -7 | 12 | 5 | 1 | 106*
